According to ChEMBL document CHEMBL4689842, “EUbOPEN Chemogenomics Library wave 1” (2021):
Where “and” joins values, the source holds several entries; their conditions need not be identical. Identical values can stand only once.

Key:
Format in all cases: toxicity, cell-based
Fibroblast = experiment: Multiplex assay against human fibroblast
Outline: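 Live cells carried four stains from seeding: Hoechst33342, BioTracker Green Microtubule Cytoskeleton Dye, MitoTracker Red and Annexin V Alexa Fluor 680. They were imaged on a CQ1 microscope at 37°C and 5% CO2 after compound addition. Using CellPathfinder machine-learning gating, cells were split into Hoechst high-intensity objects or normal cells, normal cells into healthy, pyknosed or fragmented nuclei, and pyknosed cells into mitotic or apoptotic; tubulin, mitochondrial-mass and membrane-permeability phenotypes are per cents of healthy-nucleus cells.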

HEK-293T = experiment: Incucyte cell viability with HEK293T; conditions: human, 10 µM, compound concentration 10 uM; further: filed as whole numbers so only -1 and 0 and 1 occur
U2OS = experiment: Incucyte cell viability with U2OS; conditions: human, 10 µM, compound concentration 10 uM; further: filed as whole numbers so only -1 and 0 and 1 occur
[1] = 12 h, 1 µM, compound concentration 1 uM, replicate 1
[2] = 12 h, 1 µM, compound concentration 1 uM, replicate 2
[3] = 12 h, 10 µM, compound concentration 10 uM, replicate 1
[4] = 12 h, 10 µM, compound concentration 10 uM, replicate 2
[5] = 24 h, 1 µM, compound concentration 1 uM, replicate 1
[6] = 24 h, 1 µM, compound concentration 1 uM, replicate 2
[7] = 24 h, 10 µM, compound concentration 10 uM, replicate 1
[8] = 24 h, 10 µM, compound concentration 10 uM, replicate 2
[9] = 48 h, 10 µM, compound concentration 10 uM, replicate 1
[10] = 48 h, 10 µM, compound concentration 10 uM, replicate 2
[11] = 6 h, replicate number 1, timepoint 6 hours
[12] = 12 h, replicate number 1, timepoint 12 hours
[13] = 18 h, replicate number 1, timepoint 18 hours
[14] = 24 h, replicate number 1, timepoint 24 hours

c1ccc(-c2oc3ncnc(NC[C@@H]4CCCO4)c3c2-c2ccccc2)cc1
Population Apoptotic (%) (Fibroblast; [1]): 77% and 68% | Population Fragmented Nuclei (%) (Fibroblast; [1]): 30% and 24% | Population Healthy Nuclei (%) (Fibroblast; [1]): 49% and 53% | Population Hoechst High Intensity Objects (%) (Fibroblast; [1]): 11% and 13% | Population Membrane Permeable-Phenotype (%) (Fibroblast; [1]): 22% and 42% | Population Mitochondria Different-Phenotype (%) (Fibroblast; [1]): 7% and 16% | Population Mitotic Cells (%) (Fibroblast; [1]): 22% and 31% | Population Normal (%) (Fibroblast; [1]): 88% and 86% | Population Pyknosed Nuclei (%) (Fibroblast; [1]): 20% and 21% | Total Cell Count (Fibroblast; [1]): 123 and 267 | Population Apoptotic (%) (Fibroblast; [2]): 50% and 25% | Population Fragmented Nuclei (%) (Fibroblast; [2]): 35% and 48% | Population Healthy Nuclei (%) (Fibroblast; [2]): 40% and 37% | Population Hoechst High Intensity Objects (%) (Fibroblast; [2]): 35% and 44% | Population Membrane Permeable-Phenotype (%) (Fibroblast; [2]): 29% and 27% | Population Mitochondria Different-Phenotype (%) (Fibroblast; [2]): 11% and 18% | Population Mitotic Cells (%) (Fibroblast; [2]): 50% and 75% | Population Normal (%) (Fibroblast; [2]): 64% and 55% | Population Pyknosed Nuclei (%) (Fibroblast; [2]): 23% and 13% | Population Tubulin-Different-Phenotype (%) (Fibroblast; [2]): 47% and 100% | Total Cell Count (Fibroblast; [2]): 65 and 52 | Population Apoptotic (%) (Fibroblast; [3]): 53% | Population Fragmented Nuclei (%) (Fibroblast; [3]): 20% | Population Healthy Nuclei (%) (Fibroblast; [3]): 41% | Population Hoechst High Intensity Objects (%) (Fibroblast; [3]): 20% | Population Membrane Permeable-Phenotype (%) (Fibroblast; [3]): 21% | Population Mitochondria Different-Phenotype (%) (Fibroblast; [3]): 42% | Population Mitotic Cells (%) (Fibroblast; [3]): 46% | Population Normal (%) (Fibroblast; [3]): 79% | Population Pyknosed Nuclei (%) (Fibroblast; [3]): 37% | Population Tubulin-Different-Phenotype (%) (Fibroblast; [3]): 84% | Total Cell Count (Fibroblast; [3]): 99 | Population Apoptotic (%) (Fibroblast; [4]): 87% | Population Fragmented Nuclei (%) (Fibroblast; [4]): 14% | Population Healthy Nuclei (%) (Fibroblast; [4]): 71% | Population Hoechst High Intensity Objects (%) (Fibroblast; [4]): 6% | Population Membrane Permeable-Phenotype (%) (Fibroblast; [4]): 34% | Population Mitochondria Different-Phenotype (%) (Fibroblast; [4]): 56% | Population Mitotic Cells (%) (Fibroblast; [4]): 12% | Population Normal (%) (Fibroblast; [4]): 93% | Population Pyknosed Nuclei (%) (Fibroblast; [4]): 14% | Population Tubulin-Different-Phenotype (%) (Fibroblast; [4]): 95% | Total Cell Count (Fibroblast; [4]): 61 | Population Apoptotic (%) (Fibroblast; [5]): 65% and 78% | Population Fragmented Nuclei (%) (Fibroblast; [5]): 19% and 29% | Population Healthy Nuclei (%) (Fibroblast; [5]): 59% and 57% | Population Hoechst High Intensity Objects (%) (Fibroblast; [5]): 18% and 12% | Population Membrane Permeable-Phenotype (%) (Fibroblast; [5]): 17% and 16% | Population Mitotic Cells (%) (Fibroblast; [5]): 34% and 21% | Population Normal (%) (Fibroblast; [5]): 81% and 87% | Population Pyknosed Nuclei (%) (Fibroblast; [5]): 21% and 13% | Total Cell Count (Fibroblast; [5]): 254 and 121 | Population Apoptotic (%) (Fibroblast; [6]): 70% and 83% | Population Fragmented Nuclei (%) (Fibroblast; [6]): 43% and 66% | Population Healthy Nuclei (%) (Fibroblast; [6]): 34% and 17% | Population Hoechst High Intensity Objects (%) (Fibroblast; [6]): 33% and 36% | Population Membrane Permeable-Phenotype (%) (Fibroblast; [6]): 13% and 28% | Population Mitotic Cells (%) (Fibroblast; [6]): 30% and 16% | Population Normal (%) (Fibroblast; [6]): 66% and 63% | Population Pyknosed Nuclei (%) (Fibroblast; [6]): 22% and 15% | Population Tubulin-Different-Phenotype (%) (Fibroblast; [6]): 66% and 100% | Total Cell Count (Fibroblast; [6]): 66 and 61 | Population Apoptotic (%) (Fibroblast; [7]): 76% | Population Fragmented Nuclei (%) (Fibroblast; [7]): 43% | Population Healthy Nuclei (%) (Fibroblast; [7]): 39% | Population Hoechst High Intensity Objects (%) (Fibroblast; [7]): 25% | Population Membrane Permeable-Phenotype (%) (Fibroblast; [7]): 13% | Population Mitochondria Different-Phenotype (%) (Fibroblast; [7]): 51% | Population Mitotic Cells (%) (Fibroblast; [7]): 23% | Population Normal (%) (Fibroblast; [7]): 74% | Population Pyknosed Nuclei (%) (Fibroblast; [7]): 17% | Population Tubulin-Different-Phenotype (%) (Fibroblast; [7]): 82% | Total Cell Count (Fibroblast; [7]): 99 | Population Apoptotic (%) (Fibroblast; [8]): 100% | Population Fragmented Nuclei (%) (Fibroblast; [8]): 14% | Population Healthy Nuclei (%) (Fibroblast; [8]): 68% | Population Hoechst High Intensity Objects (%) (Fibroblast; [8]): 10% | Population Membrane Permeable-Phenotype (%) (Fibroblast; [8]): 21% | Population Mitochondria Different-Phenotype (%) (Fibroblast; [8]): 56% | Population Mitotic Cells (%) (Fibroblast; [8]): 0% | Population Normal (%) (Fibroblast; [8]): 90% | Population Pyknosed Nuclei (%) (Fibroblast; [8]): 16% | Population Tubulin-Different-Phenotype (%) (Fibroblast; [8]): 81% | Total Cell Count (Fibroblast; [8]): 60 | Population Apoptotic (%) (Fibroblast; [9]): 60% | Population Fragmented Nuclei (%) (Fibroblast; [9]): 36% | Population Healthy Nuclei (%) (Fibroblast; [9]): 51% | Population Hoechst High Intensity Objects (%) (Fibroblast; [9]): 14% | Population Membrane Permeable-Phenotype (%) (Fibroblast; [9]): 13% | Population Mitochondria Different-Phenotype (%) (Fibroblast; [9]): 55% | Population Mitotic Cells (%) (Fibroblast; [9]): 40% | Population Normal (%) (Fibroblast; [9]): 85% | Population Pyknosed Nuclei (%) (Fibroblast; [9]): 11% | Population Tubulin-Different-Phenotype (%) (Fibroblast; [9]): 95% | Total Cell Count (Fibroblast; [9]): 98 | Population Apoptotic (%) (Fibroblast; [10]): 0% | Population Fragmented Nuclei (%) (Fibroblast; [10]): 40% | Population Healthy Nuclei (%) (Fibroblast; [10]): 59% | Population Hoechst High Intensity Objects (%) (Fibroblast; [10]): 10% | Population Membrane Permeable-Phenotype (%) (Fibroblast; [10]): 16% | Population Mitochondria Different-Phenotype (%) (Fibroblast; [10]): 42% | Population Mitotic Cells (%) (Fibroblast; [10]): 0% | Population Normal (%) (Fibroblast; [10]): 89% | Population Pyknosed Nuclei (%) (Fibroblast; [10]): 0% | Population Tubulin-Different-Phenotype (%) (Fibroblast; [10]): 96% | Total Cell Count (Fibroblast; [10]): 105 | Growth Rate (HEK-293T; [11]): 0 | Growth Rate (HEK-293T; [12]): 0 | Growth Rate (HEK-293T; [13]): 0 | Growth Rate (HEK-293T; [14]): 0 | Growth Rate (U2OS; 0 h, replicate number 1, timepoint 0 hours): 1 | Growth Rate (U2OS; 0 h, replicate number 2, timepoint 0 hours): 0 | Growth Rate (U2OS; [11]): 1 | Growth Rate (U2OS; [12]): 0 | Growth Rate (U2OS; 12 h, replicate number 2, timepoint 12 hours): 1 | Growth Rate (U2OS; [13]): 0 | Growth Rate (U2OS; [14]): 0 | Growth Rate (U2OS; 24 h, replicate number 2, timepoint 24 hours): 1
